Hits are enriched below; roughly 5.7% of the tested compounds scored in any of these assays.
Mdm2-MdmX inh: human Mdm2/MdmX binding inhibition | O15151+Q00987 | AID 485346 | SaOS-2 split-luciferase Mdm2/MdmX complementation, luminescence | 3% of 330,000 active | inhibition, % at 8 µM;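 active means inhibition of at least 50% at 8 µM in the primary screen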
Target sequence (O15151 whole entry, looked up): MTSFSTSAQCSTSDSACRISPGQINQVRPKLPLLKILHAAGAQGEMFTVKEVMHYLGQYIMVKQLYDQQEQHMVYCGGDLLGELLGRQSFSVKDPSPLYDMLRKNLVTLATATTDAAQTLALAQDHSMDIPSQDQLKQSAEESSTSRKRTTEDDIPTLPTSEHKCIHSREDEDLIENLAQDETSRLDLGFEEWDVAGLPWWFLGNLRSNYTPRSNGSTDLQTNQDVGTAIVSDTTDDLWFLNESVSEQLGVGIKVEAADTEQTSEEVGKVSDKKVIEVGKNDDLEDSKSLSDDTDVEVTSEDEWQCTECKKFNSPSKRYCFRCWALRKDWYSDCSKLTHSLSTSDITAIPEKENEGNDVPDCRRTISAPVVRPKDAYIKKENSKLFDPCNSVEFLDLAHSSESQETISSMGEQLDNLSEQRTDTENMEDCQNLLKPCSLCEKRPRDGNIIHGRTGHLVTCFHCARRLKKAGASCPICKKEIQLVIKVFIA
Target sequence (Q00987 whole entry, looked up): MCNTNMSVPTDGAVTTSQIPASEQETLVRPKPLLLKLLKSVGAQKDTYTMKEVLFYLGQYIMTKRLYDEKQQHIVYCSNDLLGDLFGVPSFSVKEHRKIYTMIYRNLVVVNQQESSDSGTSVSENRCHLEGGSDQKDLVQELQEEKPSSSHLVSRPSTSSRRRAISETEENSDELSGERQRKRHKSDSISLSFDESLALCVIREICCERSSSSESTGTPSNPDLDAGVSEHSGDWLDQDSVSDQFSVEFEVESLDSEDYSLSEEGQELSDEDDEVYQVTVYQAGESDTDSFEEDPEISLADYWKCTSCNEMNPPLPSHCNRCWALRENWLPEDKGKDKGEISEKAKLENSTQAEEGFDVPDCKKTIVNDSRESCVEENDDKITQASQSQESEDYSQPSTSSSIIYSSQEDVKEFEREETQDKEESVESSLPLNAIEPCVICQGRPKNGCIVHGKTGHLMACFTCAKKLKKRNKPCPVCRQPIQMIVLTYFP
Beta cell apopt: beta cell apoptosis inhibition | INS-1E cytokine-induced death, ATP luminescence, 48 h; percent of positive-control rescue, neutral wells zero | protection from apoptosis, % (test concentration not listed) | 0.8% of 300,000 active | AID 435005;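 active means Every replicate reaches about 75%, or at least half do and their mean reaches it too, limit read from the data; inconclusive means At least half of replicates reach the limit but their mean does not; inactive means Under half of replicates reach the limit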;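 further: higher means more ATP so stronger rescue from cytokine killing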
T cruzi repl: blocks replication of Trypanosoma cruzi. inhibition, % (concentration not given with the values). T. cruzi beta-gal in NIH3T3, luminescence, 90 h. 1.4% of 300,000 active. AID 1885;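 active means mean inhibition across valid replicates above about 55%, limit read from the data; inconclusive means mean below that limit but half or more replicates reach it; inactive means mean below it, under half of replicates reach it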;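 further: signal also drops with host cell toxicity which is not excluded here; higher percent means less beta-gal luminescence so fewer parasites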
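Assay system: NIH/3T3 host cells with β-galactosidase reporter T. cruzi; input: 5,000 host fibroblasts per well; compound: single 50 nL compound addition per well in DMSO; timing: ≥90 h infection period, 3 h prior cell attachment; measured by: GalScreen β-gal luminescence, detergent lysis, 60 min; evaluation: percent inhibition of parasite-derived β-gal signal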
Calb FLC: C. albicans growth modulation with fluconazole; C. albicans CaCi-2 (fluconazole-resistant clinical isolate) + fluconazole, Alamar Blue growth, 48 h; growth inhibition, % (test concentration not listed); 0.57% of 300,000 active; AID 1979;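 active means growth inhibition above about 58% in most replicates, limit read from the data, passing the limit was not always enough; inconclusive means exactly half the replicates above a set limit; inactive means most replicates below a set limit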;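 further: all wells also contain fluconazole at 8 µg/ml as a sub-toxic cotreatment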
SKKanGAS inh: inhibitors of SKKanGAS S. pyogenes growth in kanamycin (SK-promoter or general growth effect); BacTiter-Glo, 6 h; inhibition, % at 7.5 µM; 1.3% of 300,000 active; AID 1662;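 active means mean replicate score, as percent of positive control median, at least 50; inconclusive means mean below 50 but one replicate at or above 50; inactive means mean and every replicate below 50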;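 further: strain carries kanamycin resistance gene driven by streptokinase promoter and grows in 40 µg/ml kanamycin; loss of luminescence reflects streptokinase promoter inhibition or plain growth inhibition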
CSC inhib: blocks cancer stem cells; cancer stem cell-like cells viability, luminescence; inhibition, % at 7.5 µM; 1.1% of 300,000 active; AID 2717; in the data active means inhibition above about 75%; inconclusive means no clear call, values can overlap the other calls; tested in HMLE shEcad cells
Mdm2-MdmX conf: human Mdm2/MdmX binding inhibition, confirmed; inhibition, % at 8 µM; AID 489028; luminescent assay; 55% of 10,000 active; shares compounds with Mdm2-MdmX inh; in the data active means inhibition above about 40%
FLuc counter: inhibits full-length luciferase, flagging false Mdm2/MdmX hits | shares compounds with Mdm2-MdmX inh | SaOS-2 full-length luciferase counterscreen, luminescence | inhibition, % at 8 µM | 77% of 6,200 active;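 active means mean inhibition at 8 µM reaching about 37%, which flags the compound as non-specific, limit read from the data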;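 further: p53-null SaOS-2 cells with luciferase driven by a doxycycline-inducible promoter; compound on cells about two nights before reading with doxycycline added after day one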
A number is an active result.

How did O=C(Nc1ccc(OC(F)(F)F)cc1)c1ccc(S(=O)(=O)N2CCOCC2)o1 do in these assays?
Mdm2-MdmX inh: inactive; Beta cell apopt: inactive; Calb FLC: inactive; SKKanGAS inh: inactive; CSC inhib: inactive

What do the screens show for `CCN1C(=O)C(CC(=O)Nc2ccc(Br)cc2)N(CCCc2ccccc2)C1=S` (stereo not drawn)?
Mdm2-MdmX inh: 84; Beta cell apopt: inactive; T cruzi repl: 56; Calb FLC: inactive; SKKanGAS inh: 92; CSC inhib: inactive; Mdm2-MdmX conf: inactive

How did Cc1ccc(OCCCCn2cnc3ccccc32)cc1 do in these assays?
Mdm2-MdmX inh: inactive; Beta cell apopt: inactive; T cruzi repl: inactive; Calb FLC: inactive; SKKanGAS inh: inactive; CSC inhib: inactive

How did COc1ccc(-c2oc(=O)c3cc(OC)c(OC)cc3c2C#CCCO)cc1 do in these assays?
Mdm2-MdmX inh: inactive; Beta cell apopt: inactive

What do the screens show for `N#CCCN(C(=O)CCl)c1cccc(Cl)c1`?
Mdm2-MdmX inh: 100; Beta cell apopt: inactive; T cruzi repl: inactive; Calb FLC: inactive; SKKanGAS inh: inactive; CSC inhib: inactive; Mdm2-MdmX conf: 92; FLuc counter: 54

What do the screens show for `COc1cc(NC(=S)NN2CCN(C)CC2)cc(OC)c1OC`?
Mdm2-MdmX inh: inactive; Beta cell apopt: inactive; T cruzi repl: inactive; Calb FLC: inactive; SKKanGAS inh: inactive; CSC inhib: inactive

Results for Nc1cccc(CP(=O)(c2ccccc2)c2ccccc2)c1 ?
Mdm2-MdmX inh: inactive; Beta cell apopt: inactive; CSC inhib: inactive

How did COC(=O)c1ccc(NC(=O)C2CCN(C(=O)Nc3ccccc3)CC2)cc1 do in these assays?
Mdm2-MdmX inh: inactive; Beta cell apopt: inactive; CSC inhib: inactive

How did CN(C)CCCN(C(=O)c1cc2ccccc2oc1=O)c1nc2ccc(F)cc2s1 do in these assays?
Mdm2-MdmX inh: inactive; Beta cell apopt: inactive; T cruzi repl: inactive; Calb FLC: inactive; SKKanGAS inh: inactive; CSC inhib: inactive

How did COc1ccc(C2c3ccc4ccccc4c3Oc3ncn(CCO)c(=N)c32)cc1 (stereo not drawn) do in these assays?
Mdm2-MdmX inh: 97.3; Beta cell apopt: inactive; T cruzi repl: inactive; Calb FLC: inactive; SKKanGAS inh: inactive; CSC inhib: inactive; Mdm2-MdmX conf: 51.5; FLuc counter: 76.0

How did COC(=O)c1cc(O)cc(OC)c1Oc1cc(C)cc(O)c1C(=O)O do in these assays?
Mdm2-MdmX inh: 84; Beta cell apopt: 89; CSC inhib: inactive; Mdm2-MdmX conf: 46; FLuc counter: inactive

What do the screens show for `Cc1nnc(SCC2=C(C(=O)O)N3C(=O)C(NC(=O)COc4ccccc4)C3SC2)s1` (stereo not drawn)?
Mdm2-MdmX inh: inactive

What do the screens show for `O=c1[nH]c2cc3c(cc2cc1C(c1nnnn1Cc1ccccc1)N1CCCc2ccccc21)OCO3` (stereo not drawn)?
Mdm2-MdmX inh: 100; T cruzi repl: inactive; Calb FLC: inactive; SKKanGAS inh: inactive; CSC inhib: inactive; Mdm2-MdmX conf: inactive

Results for OC(CNCC1CCCO1)Cn1c2ccc(Cl)cc2c2cc(Cl)ccc21 (stereo not drawn) ?
Mdm2-MdmX inh: 96.3; T cruzi repl: inactive; Calb FLC: inactive; SKKanGAS inh: inactive; CSC inhib: 110.9; Mdm2-MdmX conf: 43.7; FLuc counter: inactive

How did O=C(CCN1C(=O)/C(=C\c2cccc(Br)c2)SC1=S)N1CCOCC1 do in these assays?
Mdm2-MdmX inh: 61; Beta cell apopt: inactive; T cruzi repl: inactive; Calb FLC: inactive; SKKanGAS inh: inactive; CSC inhib: inactive; Mdm2-MdmX conf: 47; FLuc counter: inactive

What do the screens show for `COc1cc(C2CC(=O)c3cnc(N4CCN(Cc5ccccc5)CC4)nc3C2)cc(OC)c1OC` (stereo not drawn)?
Mdm2-MdmX inh: 52.3; Beta cell apopt: inactive; T cruzi repl: inactive; Calb FLC: inactive; SKKanGAS inh: inactive; CSC inhib: inactive; Mdm2-MdmX conf: 67.7; FLuc counter: 51.5

Results for Cc1nn(Cc2ccc(Cl)cc2Cl)c(Cl)c1/C=N/NC(=O)CNc1cccc(C(F)(F)F)c1 ?
Mdm2-MdmX inh: 83.9; Beta cell apopt: inactive; T cruzi repl: 70.6; Calb FLC: inactive; SKKanGAS inh: inactive; CSC inhib: inactive; Mdm2-MdmX conf: inactive

What do the screens show for `CC(=O)Nc1ccc(C2=NNC(=Nc3ccc(S(=O)(=O)N4CCOCC4)cc3)SC2)cc1`?
Mdm2-MdmX inh: inactive; Beta cell apopt: inactive; T cruzi repl: inactive; Calb FLC: inactive; SKKanGAS inh: inactive; CSC inhib: inactive

What do the screens show for `N#C/C(=N\Nc1ccc(S(=O)(=O)N2CCCCC2)cc1)C(N)=S`?
Mdm2-MdmX inh: inactive; Beta cell apopt: inactive; T cruzi repl: inactive; Calb FLC: inactive; SKKanGAS inh: inactive; CSC inhib: inactive

Results for COc1ccc(/C(N)=N/OC(=O)c2ccc3c(c2)OCO3)cc1OC ?
Mdm2-MdmX inh: 91; T cruzi repl: 57; Calb FLC: inactive; SKKanGAS inh: inactive; Mdm2-MdmX conf: inactive

What do the screens show for `CC(=O)Nc1nc(-c2ccc3c(c2)CC(C)N3C(=O)C2CC2)c(C)s1` (stereo not drawn)?
Mdm2-MdmX inh: 85; Beta cell apopt: inactive; T cruzi repl: inactive; Calb FLC: inactive; SKKanGAS inh: inactive; CSC inhib: inactive; Mdm2-MdmX conf: 85; FLuc counter: 54

How did NC(=O)c1cc([N+](=O)[O-])ccc1NCc1ccc(C(=O)O)cc1 do in these assays?
Mdm2-MdmX inh: inactive; Beta cell apopt: inactive; CSC inhib: inactive

Results for CCOc1ccccc1OCCCC(=O)N(CC)CC(=O)Nc1ccc(NC(C)=O)cc1 ?
Mdm2-MdmX inh: inactive; Beta cell apopt: inactive; T cruzi repl: inactive; Calb FLC: inactive; SKKanGAS inh: inactive; CSC inhib: inactive

What do the screens show for `CCN(CC)S(=O)(=O)c1ccc(N/N=C/c2cc(OC)ccc2O)nc1`?
Mdm2-MdmX inh: 79.6; Beta cell apopt: 108.1; T cruzi repl: inactive; Calb FLC: inactive; SKKanGAS inh: inactive; CSC inhib: 103.8; Mdm2-MdmX conf: 83.3; FLuc counter: inactive

What do the screens show for `COc1ccc(-n2nc3c(N4CCC(C(=O)NCc5cccc(C)c5)CC4)nnc(C)c3c2C)cc1`?
Mdm2-MdmX inh: 99.4; Beta cell apopt: inactive; T cruzi repl: inactive; Calb FLC: inactive; SKKanGAS inh: inactive; CSC inhib: inactive; Mdm2-MdmX conf: 44.6; FLuc counter: 47.8

How did COc1cc2c(O)c3c(c(-c4ccc5c(c4)OCO5)c2cc1OC)C(=O)OC3 do in these assays?
Mdm2-MdmX inh: 73; Beta cell apopt: inactive; T cruzi repl: 57; Calb FLC: 82; SKKanGAS inh: inactive; CSC inhib: 91; Mdm2-MdmX conf: 72; FLuc counter: inactive

What do the screens show for `CC(OC(=O)c1ccc(NC(=O)CC#N)cc1)C(=O)Nc1ccc(Oc2ccccc2)cc1` (stereo not drawn)?
Mdm2-MdmX inh: inactive; Beta cell apopt: inactive; T cruzi repl: inactive; Calb FLC: inactive; SKKanGAS inh: inactive; CSC inhib: inactive
